FGF22 binding-1: binders of recombinant human FGF22 by thermal shift. activity (Tm shift, normalised), % at 9.99 µM. SYPRO orange fluorescence; percent of sucrose octasulfate shift, DMSO zero. 1.5% of 340,000 active. Q9HCT0;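 active = mean Tm shift, scaled 0 neutral to 100 positive control, at about 1.3% or above, every replicate too, limit read from the data; inconclusive = no clear call, values can overlap the other calls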
Target sequence (Q9HCT0 whole entry, looked up): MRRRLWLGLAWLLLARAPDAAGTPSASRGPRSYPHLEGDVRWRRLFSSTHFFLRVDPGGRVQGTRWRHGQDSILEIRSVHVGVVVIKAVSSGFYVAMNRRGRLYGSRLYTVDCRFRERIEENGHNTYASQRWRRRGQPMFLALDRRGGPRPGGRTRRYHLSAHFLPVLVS
PGC1a acetyl inh: lowers PGC1a acetylation signal in U2OS cells; AlphaScreen anti-acetyl-lysine; with virally co-expressed GCN5 acetyltransferase; inhibition, % at 15.6 µM; 0.17% of 350,000 active;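 active = every replicate shows inhibition of at least 40%; inconclusive = mean inhibition at least 40% but some replicate below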
rRNA inh HTS: selective bacterial rRNA inhibition in E. coli. E. coli WT GFP vs humanized-ribosome RFP mutants, fluorescence, 24 h; hits give low values; DMSO median 0, no signal -100. GFP signal change (wild-type ribosome), % (concentration not given with the values). 1.6% of 350,000 active. AID 720706;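 active = significant combined selectivity score with lowered wild-type GFP, culture density cut under 30%, mutant RFP and density less affected; inactive = any of these conditions unmet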
PglD DTNB: blocks C. jejuni PglD acetyltransferase activity | AID 602405 | 0.098% of 360,000 active | purified PglD enzyme, DTNB colorimetric CoA detection | inhibition, % at 12.5 µM; in the data active = inhibition above about 16%, passing the limit was not always enough; inconclusive = no clear call, values can overlap the other calls
Cneo AK release: causes C. neoformans cell lysis; adenylate kinase release luminescence, 4 h; normalised: neutral wells 0, clomiphene wells 100; lysis activity, % at 15 µM; 0.2% of 360,000 active; AID 651654;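 active = mean lysis activity across replicates of at least 80%, whatever share of replicates individually reach that level; inactive = mean lysis activity below 80%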
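Signal: Adenylate kinase release luminescence | Assay system: Log-phase Cryptococcus neoformans yeast cells | Input: Cells at 5 × 10^6 per mL | Buffer or medium: Fresh YPD growth medium | Compound: Single dose | Schedule: Static 4 h at 37 °C with compound, 1 h detection | Controls: Clomiphene | Read-out: Luminescence rise reflecting yeast cell lysis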
Vif inh: HIV Vif inhibition; HEK293T cells, Vif self-association by quenched fluorescence, imaging, 24 h; inhibition, % at 7.49 µM; 0.35% of 340,000 active; in the data active = inhibition above about 50%, passing the limit was not always enough; inconclusive = no clear call, values can overlap the other calls; inactive = below about 31%
FGF22 binding-2: binders of human FGF22 by thermal shift; shares compounds with FGF22 binding-1; recombinant FGF22 thermal shift, SYPRO orange fluorescence; thermal shift activity, °C (ΔTm) at 38 µM; 2% of 1,000 active; AID 720646;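 active = fitted rise in melting shift crosses a set limit at or below the top valid dose tested; inconclusive = flat fit at mid-level activity, or a poor quality fit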
FGF22 TSA: binds human FGF22 shifting its melting temperature. shares compounds with FGF22 binding-1. Thermal shift assay, SYPRO orange, melting temperature shift. Tm shift (activity), % at 38 µM. 50 tested, under 10 active. AID 743017;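 active = compounds whose fitted dose curve of melting temperature shift rises past a set threshold within the tested doses; inconclusive = flat curve at moderate activity, or poor curve fit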
TSA no protein: shows thermal shift signal without protein, FGF22 counter-screen; shares compounds with FGF22 binding-1; compound-only SYPRO orange thermal shift counter-screen, no protein; AC50, µM (titrated, usually from 38 µM); 2% of 1,000 active;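 active = rising signal whose fitted curve reaches the 0.54 level within the top valid dose, showing a melting point, actives reach about 13 µM in these data; inactive = the rest, including activity in the opposite direction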; note: value is where the raw curve crosses a fixed level and not half-maximal
A number is an active result; n = inactive; u = inconclusive; x = no result shown. Compounds with a hit are over-represented: about 2.9% of the library has one in this group of screens.

SMILES	FGF22 binding-1	PGC1a acetyl inh	rRNA inh HTS	PglD DTNB	Cneo AK release	Vif inh	FGF22 binding-2	TSA no protein	others
Cc1cccc(OCc2nc(C#N)c(N3CC(C)CC(C)C3)o2)c1 (stereo not given)	n	x	n	n	n	n	x	x
Nc1ccc(C(=O)N/N=C/c2c[nH]c3ccccc23)cc1	2.7	n	n	n	n	n	n	n	FGF22 TSA=n
C[C@H](CO)N1C[C@H](C)[C@H](CN(C)Cc2ccc(C(=O)Nc3ccccc3N)cc2)Oc2ccc(NS(=O)(=O)c3ccc(Cl)cc3)cc2CC1=O	n	n	n	x	x	x	x	x
CC(C)(C)c1ccc(C2CC2C(=O)N/N=C\c2ccc[nH]2)cc1 (stereo not given)	2.0	n	n	x	x	n	n	n
C[C@H](CO)N1C[C@H](C)[C@@H](CN(C)C(=O)Nc2cccc3ccccc23)Oc2c(NS(C)(=O)=O)cccc2C1=O	1.8	n	n	n	n	x	n	n
COc1ccc(S(=O)(=O)Nc2ccc3c(c2)CC(=O)N([C@@H](C)CO)C[C@H](C)[C@@H](CN(C)C(=O)NC2CCCCC2)O3)cc1	n	n	n	n	n	x	x	x
O=C(C[C@H]1CC[C@H]2[C@@H](COC[C@H](O)CN2Cc2nccs2)O1)NCc1ccccc1F	1.6	n	n	n	n	x	n	n
COCCNC(=O)C[C@@H]1C[C@@H]2c3cc(NC(=O)C4CCC4)ccc3O[C@@H]2[C@@H](CO)O1	n	n	n	n	n	x	x	x
O=C(c1ccc(N2CCCC2)c([N+](=O)[O-])c1)N1CCc2ccccc2C1	n	x	n	x	x	n	x	x
Cc1c(Cl)c([N+](=O)[O-])nn1CC(=O)NCc1ccco1	x	n	x	x	x	n	x	x
COc1ccc(CN(C)C[C@H]2Oc3c(NS(C)(=O)=O)cccc3C(=O)N([C@@H](C)CO)C[C@H]2C)cc1	3.1	n	n	n	n	x	n	n
CCc1ccc(N2CC(C(=O)OCC(=O)Nc3ccc(C(C)=O)cc3)CC2=O)cc1 (stereo not given)	1.9	n	n	x	x	n	n	n
CO[C@@H]1CN(C)C(=O)c2ccc(NC(C)=O)cc2OC[C@@H](C)N(C(=O)Cc2ccccn2)C[C@H]1C	1.4	n	n	n	n	x	n	n
CNC[C@@H]1Oc2ccc(NS(C)(=O)=O)cc2C(=O)N(C)C[C@@H]1C	x	x	n	x	x	x	x	x
Cc1noc(C)c1S(=O)(=O)Nc1ccc2c(c1)C(=O)N([C@@H](C)CO)C[C@H](C)[C@@H](CN(C)S(C)(=O)=O)O2	n	n	n	n	n	x	x	x
C[C@@H]1CN([C@@H](C)CO)C(=O)c2cccc(NC(=O)C3CC3)c2O[C@@H]1CN(C)C(=O)Nc1cccc2ccccc12	n	x	n	n	n	x	x	x
O=C(/C(=C\c1ccccc1)c1nc2ccccc2[nH]1)c1ccc(Cl)cc1	x	x	x	x	x	n	x	x
COc1ccc(C)cc1NC(=O)C1CCN(S(=O)(=O)c2cccs2)CC1	1.9	n	n	n	n	n	n	n
CC(=O)c1ccc(S(=O)(=O)N2CCN(CC(=O)Nc3ccc(Cl)c([N+](=O)[O-])c3)CC2)cc1	2.6	x	n	n	n	n	n	n
CCOc1cc(/C=C(\C#N)C(=O)Nc2cccc(C(=O)O)c2)ccc1OCc1ccccc1Cl	n	n	n	n	n	n	x	x
C[C@H](CO)N1C[C@H](C)[C@@H](CN(C)C(=O)Nc2cccc3ccccc23)Oc2c(NC(=O)C3CC3)cccc2C1=O	2.2	x	n	n	n	x	n	n
O=C(C[C@@H]1CC[C@@H]2[C@H](COC[C@@H](O)CN2S(=O)(=O)c2cccc(F)c2)O1)Nc1ccc(-c2ccccc2)cc1	1.8	n	n	n	n	x	n	n
CCCCNc1ncnc2c1cnn2Cc1ccc(Cl)cc1	n	x	n	n	n	n	x	x
O=C(C[C@H]1CC[C@@H]2[C@H](COC[C@@H](O)CN2S(=O)(=O)c2ccccc2)O1)N1CCOCC1	n	n	n	n	n	x	x	x
CNC[C@@H]1Oc2c(NS(=O)(=O)c3ccc(OC)cc3)cccc2C(=O)N([C@@H](C)CO)C[C@@H]1C	3.6	n	x	n	n	x	n	n
SMILES	FGF22 binding-1	PGC1a acetyl inh	rRNA inh HTS	PglD DTNB	Cneo AK release	Vif inh	FGF22 binding-2	TSA no protein	others
O=C(C[C@H]1C[C@@H]2c3cc(NC(=O)c4cccnc4)ccc3O[C@@H]2[C@@H](CO)O1)NCCN1CCCCC1	n	n	n	n	n	x	x	x
O=C(Cc1ccncc1)NCC[C@@H]1CC[C@@H](NC(=O)C2CCCC2)[C@@H](CO)O1	n	n	n	n	n	x	x	x
C=C(C1=CCN(S(=O)(=O)C(C)(C)C)[C@H]1CCO)c1ccccc1	15	n	n	n	n	n	n	n
COc1cccc2sc(NNC(=O)C3COc4ccccc4O3)nc12 (stereo not given)	17	x	n	x	x	n	n	n
Oc1ccc(C=NNC(=S)Nc2ccccc2)nc1	1.5	x	n	n	n	n	n	n
O=C(NNC(=O)c1ccccc1F)c1ccc(NS(=O)(=O)c2ccc(F)cc2)cc1	1.8	x	n	n	n	n	n	n
COc1ccc(C(=O)N=c2sc3ccccc3n2C)cc1OC	1.6	n	n	n	n	n	n	n
C[C@@H]1CN([C@@H](C)CO)C(=O)Cc2cc(NS(C)(=O)=O)ccc2O[C@H]1CN(C)C(=O)Nc1ccc(F)cc1	n	n	n	n	n	x	x	x
NNC(=O)c1csc(CS(=O)(=O)c2ccc(Cl)cc2)n1	n	n	n	n	n	n	x	x
C[C@@H]1CN([C@H](C)CO)C(=O)c2cccc(N(C)C)c2O[C@@H]1CN(C)Cc1ccc(Oc2ccccc2)cc1	n	n	n	n	n	x	x	x
COc1ccc2c3c(n(C)c2c1)[C@@H](CO)N(Cc1ccccc1F)CC31CCN(C(C)=O)CC1	x	x	n	x	x	x	x	x
FC(F)(F)c1cnc(N2CCN(C(=S)NCc3ccccc3)CC2)c(Cl)c1	n	x	n	x	x	n	x	x
CCOc1ccc(NS(=O)(=O)c2ccc(C(=O)NNC(=O)c3ccccc3O)cc2)cc1	1.4	x	n	x	x	n	n	n
CCc1ccc(N2CC(C(=O)OCC(=O)Nc3ccc(C#N)cc3)CC2=O)cc1 (stereo not given)	1.6	n	n	n	n	n	n	n
CC(/C=N/NC(=O)c1cc(-c2ccc(C)s2)[nH]n1)=C\c1ccccc1	n	x	n	x	x	n	x	x
CO[C@@H]1CN(C)C(=O)c2ccc(NC(=O)C3CC3)cc2OC[C@H](C)N(C(=O)CN2CCOCC2)C[C@@H]1C	1.4	n	n	n	n	x	n	n
O=C(N/N=C/c1c[nH]c2ccccc12)C1CC1c1ccccc1 (stereo not given)	1.5	x	-28	x	x	n	n	n

Assay outcomes (PubChem)
